# Beta2AR agonist – activates human beta-2 adrenergic receptor causing internalization; Am2.2-beta2AR cells, FAP receptor internalization, flow cytometry; response, % (test concentration not listed); 0.43% of 340,000 active; AID 504454; P07550;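 active = response above a set limit, near 3 SD of response in nonfluorescent compounds, cut at about 42% in these data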
# Target sequence (P07550 whole entry, looked up): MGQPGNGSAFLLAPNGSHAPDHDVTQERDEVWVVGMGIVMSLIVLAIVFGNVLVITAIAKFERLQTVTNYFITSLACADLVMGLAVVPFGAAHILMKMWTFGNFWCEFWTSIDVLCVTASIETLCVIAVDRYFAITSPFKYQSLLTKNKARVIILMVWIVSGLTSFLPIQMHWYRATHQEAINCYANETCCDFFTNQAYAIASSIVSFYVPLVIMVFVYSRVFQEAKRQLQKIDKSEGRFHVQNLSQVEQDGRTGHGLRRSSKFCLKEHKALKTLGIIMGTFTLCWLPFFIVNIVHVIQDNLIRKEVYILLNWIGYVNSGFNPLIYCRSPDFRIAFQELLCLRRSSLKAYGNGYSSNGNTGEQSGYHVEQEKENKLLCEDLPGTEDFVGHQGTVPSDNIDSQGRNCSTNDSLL
# T cell modulator – T cell immune modulators affecting CD8 T cell-vesicle binding; response (vesicle binding), % at 7 µM; 2C CD8+ T cell-vesicle binding, flow cytometry; hits give low values; 0.068% of 330,000 active;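 active = response, share of CD8 T cells binding vesicles, and their 90th percentile fluorescence all below set limits, cut at about 80% in these data, passing the limit was not always enough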;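 also: values below 100% mean blocked vesicle binding to the CD8+ T cells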
#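 Incubation: binding step 1.5 h, 37 °C, antibody labelling 20 min, ice; system: murine 2C transgenic CD8+ T lymphocytes; technique: cytometric PE anti-B7-1 and Alexa647 anti-CD8 signals after 1% paraformaldehyde fixation; also added: QL9-charged Drosophila Ld/ICAM-1/B7-1 vesicles; control set: naked versus QL9-loaded vesicles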
# rCAG binder – molecules binding r(CAG) RNA repeats. r(CAG) RNA repeat, TO-PRO-1 dye displacement fluorescence. 1.3% of 370,000 active. inhibition, % at 3 µM. AID 651821;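 active = inhibition above the plate cutoff, the mean of all test compounds on that plate plus 3 SD, cut at about 35% in these data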;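 also: 0% = DMSO alone and 100% = 100 µM mitoxantrone as full dye displacement; higher means more dye released from RNA so lower well fluorescence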
# V-ATPase pH – yeast V-ATPase proton transport regulation by pHLuorin. S. cerevisiae, pHLuorin cytosolic pH fluorescence. response, % at 10 µM. 0.37% of 350,000 active; in the data active = response mostly above about 7.3%, no sharp cut-off; inactive = mostly below about 5.4%; also: actives read high
# Granule exo inh – lytic granule exocytosis inhibition; TALL-104 LAMP-1 surface exposure, flow cytometry; cells stimulated with thapsigargin and PMA; inhibition, % at 10 µM; 0.66% of 360,000 active; AID 651702;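 active = inhibition above about 55%, limit read from the data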
# MPTP block – inhibitors of mitochondrial permeability transition pore; isolated mouse mitochondria, Ca2+ swelling absorbance, 30 min; inhibition, % at 10 µM; 1.4% of 360,000 active;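 active = inhibition of 50% or more, scaled per plate between neutral and stimulator controls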;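 also: 0% = DMSO wells given calcium and 100% = 1 mM EGTA wells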
# Active calls of the source: *; i = inactive; / = not tested or not shown. Shown are actives, neighbours in structure and some others; about 3.8% of the full set was active somewhere.
SMILES,Beta2AR agonist,T cell modulator,rCAG binder,V-ATPase pH,Granule exo inh,MPTP block
O=[N+]([O-])c1cnc(Sc2ccncn2)c([N+](=O)[O-])c1,/,/,13,2,68*,5
CC(C)c1ccc(NC(=O)N2CCc3ccccc3C2)cc1,7,289,-1,-2,-1,2
C/C(=N/NC(=O)c1sc(NS(=O)(=O)c2ccc(C)cc2)nc1C)c1sc(N)nc1C,8,120,48*,1,-1,-2
C[C@@H]1CN([C@@H](C)CO)C(=O)CCCn2cc(nn2)CO[C@H]1CN(C)C(=O)Nc1cccc(C(F)(F)F)c1,/,/,0,/,/,/
COc1cc(C)c(C(=O)Oc2cc(C)c(C(=O)O)c(O)c2)c(O)c1,8,254,35*,-1,-1,4
CCCSc1nsc(NC(=O)C(c2ccccc2)c2ccccc2)n1,35,516,/,1,5,12
Cc1ccc(C)c(NC(=O)CN2C(=O)CCSc3ccccc32)c1,/,/,4,/,/,/
COc1ccccc1/C=C1\SC(=S)N(CCC(=O)NNC(=O)c2ccccc2OC)C1=O,0,204,6,-4,10,1
COC(=O)c1cc2c(c3c4ccccc4n(S(=O)(=O)c4ccc(OC)cc4)c13)C(=O)N(Cc1ccc(N(C)C)cc1)C2,/,/,15,/,/,/
CCOC(=O)COc1ccc(/C=C/[N+](=O)[O-])c(OCC(=O)OCC)c1,54*,315,8,0,18,0
O=C(Nc1ccc2ccccc2c1)NC1CCCCN(Cc2cccc(Cl)c2)C1=O (stereo not drawn),/,/,5,/,/,/
COc1ccc(/C=C(/C(=O)c2cccs2)N2C=CC=CC2=C(C#N)C#N)cc1,77*,/,4,-4,44,-2
C[C@H](CCC(=O)N(c1ccccc1)c1ccccc1)CC1CCCCC1,/,/,2,/,/,/
O=C(O)c1ccc(OCc2occc2C(=O)O)cc1,-4,143,6,17*,-1,12
O=C1C(=C(I)I)c2ccccc2-c2ccccc21,76*,/,7,14,103*,-2
COCCN(C(=O)Cc1cccs1)C(C(=O)NCc1ccc(OC)cc1)c1ccc(C)cc1 (stereo not drawn),-10,461,-10,2,1,0
CCCCCn1nnnc1C1(C)CSCC(=O)N1Cc1ccco1 (stereo not drawn),/,/,-1,/,/,/
Cc1nn(C(C)C(=O)NCc2ccccc2Cl)c(=O)c2c1sc1ccccc12 (stereo not drawn),4,384,-5,-1,82*,1
CC(C)c1ccc(S(=O)(=O)/N=C2\C=C(NS(=O)(=O)c3ccccc3)C(=O)c3ccccc32)cc1,3,84,68*,0,15,26
Cc1nc(Nc2ccc(Cl)cc2)c2nnn(Cc3ccccc3)c2n1,-3,366,2,1,2,-2
O=[N+]([O-])c1ccccc1-c1ccc(C(=S)N2CCCCC2)o1,3,216,3,3,65*,2
Cc1ccc(S(=O)(=O)CCC(=O)c2cccc([N+](=O)[O-])c2)cc1,10,176,-2,28*,41,0
O=S1(=O)c2ccc(Br)cc2OCCC2CCCCN21 (stereo not drawn),/,/,0,/,/,/
COC(=O)C1=C(C)N(Cc2ccc(C(F)(F)F)cc2)C(=NCc2ccccc2C(F)(F)F)NC1c1ccc(Cl)cc1 (stereo not drawn),/,/,5,/,/,/
Cc1cccc(OCC(=O)Nc2ccncc2)c1,1,466,0,-6,2,21
SMILES,Beta2AR agonist,T cell modulator,rCAG binder,V-ATPase pH,Granule exo inh,MPTP block
CCC(=O)N(c1nnc(SCC(=O)c2ccc[nH]2)s1)C1CC1,-1,376,8,18*,-13,-1
Cc1cc(C)cc(NC(=O)NCc2c(-c3ccccc3)noc2C)c1,-2,108,4,-1,-10,26
O=C(O)c1ccccc1C(=O)Nc1ccc(Br)c(C(F)(F)F)c1,-2,i,-1,3,-4,6
CC(C)(C)OC(=O)NCC12C=CC(O1)C1C(=O)N(Cc3ccccc3)C(=O)C12 (stereo not drawn),6,304,-7,5,85*,3
CC(C)C[C@@H]1COc2cc(Br)ccc2S(=O)(=O)N1Cc1cn(Cc2ccco2)nn1,/,/,6,/,/,/
Cc1ccc(-n2sc3cc(F)ccc3c2=O)c(C)c1,/,/,3,1,42,8
COc1cc(CC(=O)NC2CCCc3ccccc32)cc(OC)c1OC (stereo not drawn),-3,245,-1,-2,60*,-1
C[C@@H]1ON(C)[C@H]2C[C@H]3c4[nH]c5cccc(-c6ccccc6F)c5c4CCN3C(=O)[C@@H]12,/,/,12,/,/,/
COC(=O)[C@]12C[C@H](CC(=O)NCc3cccs3)C(=O)N(Cc3ccc(Cl)cc3Cl)C1=C[C@H](C(C)(C)C)O[C@@H]2C,/,/,5,/,/,/
COc1ccc(-c2nc3ccc(Cl)cn3c2Cc2ccccc2C(F)(F)F)cc1OC,/,/,42*,/,-1,1
O=C(Nc1ccc(Oc2cccc(C(F)(F)F)c2)nc1)c1ccccc1,2,166,-5,-4,0,28
CCC(=O)OCCNc1cc(Sc2nc3ccccc3s2)c2nonc2c1[N+](=O)[O-],-203,188,11,-3,103*,5
CCOC(=O)[C@@]12CCC3=C1N(CCC3)C(=O)[C@H](CC(=O)N1CCCC1)C2,/,/,1,/,/,/
COc1ccc(C2CC(=O)C(c3ccccc3OC)=CN2Cc2ccccc2)cc1 (stereo not drawn),/,/,-1,/,/,/
C[C@@H]1[C@@H](O)C[C@@]2(CC(=O)c3ccccc3O2)O[C@H]1c1ccccc1,/,/,0,/,/,/
COC(=O)[C@]12C[C@H](CC(=O)NCCC(C)C)C(=O)N(Cc3ccc(Cl)cc3Cl)C1=C[C@H](C1CCCC1)O[C@@H]2C,/,/,1,/,/,/
Oc1ccc(N=Nc2cccc(C(F)(F)F)c2)cc1C=Nc1ccc(N2CCOCC2)cc1,21,0.0*,3,-1,42,29

# Source: PubChem
